# According to paper PMC11297572 (International Journal of Nanomedicine, 2024):
# Entries after “also recorded” stand apart in the source; their conditions may differ.
# How the values were obtained:
# A549 cells [1] = assay: MTT growth inhibition of A549 cells; type: cell-based; settings: Homo sapiens
# How it was run: (§1)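 Cells were grown in RPMI 1640 or DMEM with 10% FBS and 100 U/mL penicillin-streptomycin at 37 °C, 5% CO2. Log-phase cells were seeded at 3–5×10³ per well and cultured 24 h before graded drug concentrations were added. After 24 or 48 h exposure, MTT (5 mg/mL solution) was added for 3–4 h. Medium was removed, formazan dissolved in DMSO with 10 min shaking, and OD read at 490 nm. Growth inhibition rate was calculated from OD. Data are mean ± SD of triplicates.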
# H460 cells = assay: MTT growth inhibition of H460 cells; type: cell-based; settings: Homo sapiens
# How it was run: as §1
# A549 cells [2] = assay: Apoptosis of A549 cells; type: cell-based, human; settings: 24 h
# [3] = tested on: A549 subcutaneous transplanted tumor; assay: In vivo antitumor efficacy in tumor-bearing nude mice; settings: 21 days of administration
# How it was run: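 The xenograft model used A549 cells. Treatment ran for 21 days with body weight tracked against the start of dosing; n = 5 per group. At the end, surviving mice were killed and tumors were excised and weighed to calculate tumor inhibition rate.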
# [4] = tested on: A549 subcutaneous transplanted tumor; assay: HE staining of tumor tissues; type: in vivo, nude mice; settings: tumor tissue after 21 days
# How it was run: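 Subcutaneous tumors were excised after 21 days of treatment once the surviving mice were killed. Tissue was washed twice in 0.9% saline, fixed in 4% paraformaldehyde, dehydrated, paraffin-embedded and sectioned. Sections were stained with hematoxylin and eosin and assessed for pathology. All procedures were done blind.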
# Ki67 = assay: Immunohistochemistry of Ki67 in tumor tissues; type: in vivo, nude mice; settings: tumor tissue after 21 days
# How it was run: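 Tumors were taken at the end of the 21-day study and fixed in 4% paraformaldehyde for 24 h. They were dehydrated in absolute alcohol, paraffin-embedded and sectioned. Antigen retrieval was 5 min at high temperature in 0.01 M citrate buffer, pH 6.0. Primary antibody (1:200) was applied overnight at 4 °C, then secondary antibody for 30 min at 37 °C. Sections were developed with DAB, counterstained with hematoxylin and imaged. Scoring was blind.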
# [5] = tested on: heart, liver, kidney and lung tissues; assay: HE staining of organs; type: in vivo; settings: lung of nude mice after administration
smiles,measurement,setting,value
"CC(=O)O[C@H]1C(=O)[C@@]2(C)[C@H]([C@H](OC(=O)c3ccccc3)[C@]3(O)C[C@H](OC(=O)[C@H](O)[C@@H](NC(=O)c4ccccc4)c4ccccc4)C(C)=C1C3(C)C)[C@]1(OC(C)=O)CO[C@@H]1C[C@@H]2O [PTX, paclitaxel]",IC50,"A549 cells [1]; A549, 24 h",45.9 µg/mL
same,IC50,"A549 cells [1]; A549, 48 h",31.7 µg/mL
same,IC50,"H460 cells; NCI-H460, 24 h",49.3 µg/mL
same,IC50,"H460 cells; NCI-H460, 48 h",39.4 µg/mL
same,apoptosis rate,"A549 cells [2]; A549, 5 μg/mL",3.57%
same,apoptosis rate,"A549 cells [2]; A549, 10 μg/mL",7.34%
same,apoptosis rate,"A549 cells [2]; A549, 20 μg/mL",16.6%
same,body weight change,[3]; nude mice,gradual
same,tumor inhibition rate,[3]; tumor-bearing nude mice,29.95%
same,necrosis of tumor tissue (necrotic area),[4],approximately 20%
same,expression of Ki67 in tumor tissues,Ki67,45.88%
same,pathological changes in organs (HE staining),[5],pathological changes and tumor cell infiltration; also recorded: different degrees of pathological changes and necrosis in their hearts and livers
